Data on 1 compound can be found in ChEMBL document CHEMBL4428057, “Discovery, Synthesis, and Evaluation of 2,4-Diaminoquinazolines as a Novel Class of Pancreatic β-Cell-Protective Agents against Endoplasmic Reticulum (ER) Stress” (J Med Chem, 2016).

Test [1] has as its system INS1. The test is described as follows: Protection against tunicamycin induced endoplasmic reticulum stress in rat INS-1 cells assessed as increase in cell viability after 3 days by CellTiter-Glo assay relative to control. Format: functional. In a few lines:
(§1)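 INS-1 cells at 3×10^3/well (384-well) co-treated with Tm 0.1 µg/mL and compound for 72 h; CellTiter-Glo ATP luminescence. Activity is % rescue, with Tm alone = 0% and DMSO without Tm = 100%. EC50 from ten 2-fold serial dilutions by curve fit; triplicate.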

The test system of test [2] is INS1. The test is described as follows: Protection against tunicamycin induced endoplasmic reticulum stress in rat INS-1 cells assessed as increase in cell viability after 3 days by CellTiter-Glo assay. The test is classed as functional, cell-based. Conditions: INS1, 72 h. A digest of the protocol:
as §1

Test [3] concerns INS1. Nature of the test: Protection against tunicamycin induced endoplasmic reticulum stress in rat INS-1 cells assessed as increase in cell viability at 5 uM after 72 hrs by CellTiter-Glo assay. The test is classed as functional, cell-based.
Test [4] deals with INS1. Nature of the test: Protection against tunicamycin induced endoplasmic reticulum stress in rat INS-1 cells assessed as increase in cell viability at 2.5 to 20 uM after 72 hrs by MTT assay. Format: functional, cell-based. A digest of the protocol:
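INS-1 cells at 3×10^3/well in 384-well plates treated with Tm 0.1 µg/mL ± compound or DMSO for 72 h. MTT reagent for 3 h at 37 °C, crystal-dissolving solution for 4 h, absorbance at 570 nm. Means of 3 replicate wells, representative of 3 experiments, SD.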
A general note: Tetrazolium assays rely on reduction of a dye to a coloured formazan, in cell work by metabolically active cells.

The subject of test [5] is INS1. The test is described as follows: Reversal of tunicamycin induced PARP cleavage in rat INS-1 cells at 20 uM after 2 to 24 hrs by Western blot analysis. The test is classed as functional, cell-based. A digest of the protocol:
(§2)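 Western blots of INS-1 cells (8×10^5/60-mm dish) treated with Tm 0.1 µg/mL ± compound 20 µM or DMSO for the indicated times. Lysates with EDTA and phosphatase inhibitors; 20 µg protein on 7% SDS-PAGE, PVDF. Primary antibodies at 1:1000 against ATF4, CHOP, cleaved caspase 3 or PARP; α-tubulin loading control; HRP secondaries. Representative of 3 experiments.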
On the technique in general: In western blotting, separated proteins are transferred to a membrane and probed.

For test [6], the system named is INS1. The test is described as follows: Protection against tunicamycin induced endoplasmic reticulum stress in rat INS-1 cells assessed as increase in cell viability at 20 uM after 24 hrs by live-cell phase-contrast image analysis. Format: functional, cell-based. A digest of the protocol:
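INS-1 cells treated with or without Tm 0.1 µg/mL in the presence of compound 20 µM or DMSO for 24 h; live-cell phase-contrast images acquired at 10× magnification.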

For test [7], the system named is INS1. The test is described as follows: Reversal of tunicamycin-induced suppression of INS1 mRNA levels in rat INS-1 cells at 20 uM after 24 hrs by qRT-PCR method. The test is classed as functional, cell-based. In a few lines:
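INS-1 cells (4×10^5/well, 6-well plates) given Tm 0.1 µg/mL ± compound 20 µM or DMSO for 24 h. INS1, INS2, PDX1 and MafA mRNA measured by qRT-PCR with rat primers. Means of 3 replicate wells, representative of 3 independent experiments; SD.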
Background: In qPCR the cycle at which signal appears reflects the starting amount.

Test [8] is filed under the species Rattus norvegicus. Nature of the test: Inhibition of IRE1alpha in rat INS-1 cells assessed as suppression of tunicamycin induced spliced XBP1 mRNA levels at 20 uM after 4 to 24 hrs in by qRT-PCR method. Format: cell-based. In a few lines: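 Spliced XBP1 mRNA in INS-1 cells (4×10^5/well, 6-well plates) measured by qRT-PCR with splicing-specific primers after Tm 0.1 µg/mL ± compound 20 µM or DMSO for the indicated times. Expressed as fold-increase over untreated control; 3 replicate wells, representative of 3 experiments, SD.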

The species named for test [9] is Rattus norvegicus. Nature of the test: Inhibition of IRE1alpha in rat INS-1 cells assessed as suppression of tunicamycin induced spliced XBP1 mRNA levels in at 20 uM after 4 to 24 hrs by agarose gel electrophoresis based RT-PCR method. The test is classed as cell-based. A digest of the protocol:
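Total XBP1 mRNA amplified by RT-PCR from INS-1 cells treated with Tm 0.1 µg/mL ± compound 20 µM or DMSO for the indicated times. Unspliced and spliced forms resolved on agarose gel; cyclophilin A as internal control. Representative of 3 independent experiments.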

Test [10] deals with T1, Eukaryotic translation initiation factor 2-alpha kinase 3 (Rattus norvegicus) (UniProt Q9Z1Z1).
T1 sequence (whole entry): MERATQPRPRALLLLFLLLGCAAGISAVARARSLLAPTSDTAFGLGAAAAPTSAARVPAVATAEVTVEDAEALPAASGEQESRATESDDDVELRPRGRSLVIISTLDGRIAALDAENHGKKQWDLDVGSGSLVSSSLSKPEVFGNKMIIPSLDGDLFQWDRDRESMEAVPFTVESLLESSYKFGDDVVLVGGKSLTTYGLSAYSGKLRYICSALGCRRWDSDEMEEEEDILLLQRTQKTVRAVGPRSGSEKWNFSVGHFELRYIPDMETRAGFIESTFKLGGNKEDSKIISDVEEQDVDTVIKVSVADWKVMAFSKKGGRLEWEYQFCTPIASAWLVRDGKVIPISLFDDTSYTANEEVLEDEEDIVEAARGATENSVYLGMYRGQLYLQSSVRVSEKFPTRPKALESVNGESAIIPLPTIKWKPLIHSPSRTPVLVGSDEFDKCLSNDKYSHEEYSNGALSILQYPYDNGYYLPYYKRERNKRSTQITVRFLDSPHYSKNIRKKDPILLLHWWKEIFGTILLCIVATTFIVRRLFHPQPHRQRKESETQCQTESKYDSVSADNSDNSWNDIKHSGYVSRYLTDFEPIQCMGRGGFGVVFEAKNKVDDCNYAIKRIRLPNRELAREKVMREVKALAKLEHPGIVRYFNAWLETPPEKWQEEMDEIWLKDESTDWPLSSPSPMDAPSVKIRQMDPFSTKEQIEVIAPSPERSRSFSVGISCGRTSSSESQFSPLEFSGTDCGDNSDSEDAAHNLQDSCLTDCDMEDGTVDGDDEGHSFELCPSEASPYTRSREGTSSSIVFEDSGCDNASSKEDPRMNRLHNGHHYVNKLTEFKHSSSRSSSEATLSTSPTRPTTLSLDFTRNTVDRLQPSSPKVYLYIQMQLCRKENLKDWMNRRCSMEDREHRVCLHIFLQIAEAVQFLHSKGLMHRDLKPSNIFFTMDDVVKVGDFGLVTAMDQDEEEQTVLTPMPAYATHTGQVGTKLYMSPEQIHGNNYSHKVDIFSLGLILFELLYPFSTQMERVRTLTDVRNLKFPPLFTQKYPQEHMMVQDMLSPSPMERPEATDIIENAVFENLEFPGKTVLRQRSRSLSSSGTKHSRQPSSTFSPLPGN
Nature of the test: Inhibition of PERK pathway in rat INS-1 cells assessed as reduction in tunicamycin induced CHOP mRNA levels at 20 uM after 2 to 24 hrs by qRT-PCR method. Format: cell-based. A digest of the protocol: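 ATF4 or CHOP mRNA measured by qRT-PCR in INS-1 cells treated with Tm 0.1 µg/mL ± compound 20 µM or DMSO for the indicated times. Expressed as fold-increase over untreated control; means of 3 replicate wells, representative of 3 independent experiments, SD.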

Test [11] deals with T1, Eukaryotic translation initiation factor 2-alpha kinase 3 (Rattus norvegicus). The test is described as follows: Inhibition of PERK pathway in rat INS-1 cells assessed as reduction in tunicamycin induced ATF4 protein levels at 20 uM after 2 to 24 hrs by Western blot analysis. Format: cell-based. A digest of the protocol: as §2

Active and inactive are the calls of the source. The rule behind the calls is not given here.

A word on the EC50: it is the concentration that produces a half-maximal response.

With `COc1ccc(CNc2nc(N3CCCCC3CO)nc3ccccc23)cc1` (racemic), the “%max” value with INS1 [1] was found to be 80.4%. Also, the EC50 in the test with INS1 [2] was 560 nM. In addition, the result with INS1 [3], in the test with INS1 [4], in the test on INS1 [5], with INS1 [6] and in the test on INS1 [7] was Active. Besides, the inhibition result (in the test listed under Rattus norvegicus [8]; in the test listed under Rattus norvegicus [9]; in test [10]; in test [11]) was “Active” in each case.
